Source: ChEMBL document CHEMBL3632619, “Angucyclines and Angucyclinones from Streptomyces sp. CB01913 Featuring C-Ring Cleavage and Expansion” (J Nat Prod, 2015)
≈ marks a conversion by molar mass, not a printed value. Calls of active or inactive are those of the source. No cut-off for these calls is given here.

What was measured:
SF-295 = assay: Cytotoxicity against human SF295 cells after 72 hrs by MTS assay; assay type: functional, cell-based; conditions: SF-295, 72 h
NCI-H226 = assay: Cytotoxicity against human NCI-H226 cells after 72 hrs by MTS assay; assay type: functional, cell-based; conditions: NCI-H226, 72 h
SF-539 = assay: Cytotoxicity against human SF539 cells after 72 hrs by MTS assay; assay type: functional, cell-based; conditions: SF-539, 72 h
M14 = assay: Cytotoxicity against human M14 cells after 72 hrs by MTS assay; assay type: functional, cell-based; conditions: M14, 72 h
MDA-MB-468 = assay: Cytotoxicity against human MDA-MB-468 cells after 72 hrs by MTS assay; assay type: functional, cell-based; conditions: MDA-MB-468, 72 h
Escherichia coli [1] = assay: Antibacterial activity against Escherichia coli ATCC 25922 after 12 hrs by agar diffusion method; assay type: functional, organism-based
How it was run: (§1)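 Filter-paper disc on tryptic soy agar receiving 25 µL of compound at 2 mM in H2O; plates incubated 37 °C for 12 h, then inhibition zone scored; tetracycline as positive control.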

Escherichia coli [2] = assay: Antibacterial activity against Escherichia coli JM 109 after 12 hrs by agar diffusion method; assay type: functional, organism-based; how it was run: as §1
Bacillus subtilis = assay: Antibacterial activity against Bacillus subtilis ATCC 23857 after 18 hrs by broth microdilution method; conditions: ATCC 23857, 18 h
Staphylococcus aureus = assay: Antibacterial activity against Staphylococcus aureus ATCC 25923 after 18 hrs by broth microdilution method; conditions: ATCC 25923, 18 h
[3] = tested on: Mycolicibacterium smegmatis; assay: Antibacterial activity against Mycobacterium smegmatis ATCC 607 after 18 hrs by broth microdilution method; conditions: ATCC 607, 18 h

| Structure (SMILES) | MIC (Bacillus subtilis) [µg/mL] | MIC (Staphylococcus aureus) [µg/mL] | MIC [3] [µg/mL] | IC50 (SF-295) [µM] | IC50 (NCI-H226) [µM] | IC50 (SF-539) [µM] | IC50 (M14) [µM] | IC50 (MDA-MB-468) [µM] | Activity (Escherichia coli [1]) | Activity (Escherichia coli [2]) |
| --- | --- | --- | --- | --- | --- | --- | --- | --- | --- | --- |
| COc1cccc(C(=O)c2c(O)ccc3c2C(=O)C[C@](C)(O)C3)c1CO | 85 (≈ 239 µM) | > 100 | 93 (≈ 261 µM) | > 100 | > 100 | > 100 | > 100 | > 100 | inactive | inactive |
| CO[C@@]12[C@H](COC(N)=O)C3=C(C(=O)C(C)=C(N)C3=O)N1C[C@@H]1N[C@@H]12 [MITOMYCIN] |  |  |  | 0.54 | 0.58 | 0.038 | 0.47 | 0.5 |  |  |
| COc1cccc2c1C(=O)c1ccc3c(c1C2O)C(=O)C[C@](C)(O)C3 (stereo partly drawn) | > 100 | > 100 | > 100 | 3.1 | 7.2 | 12 | 31 | 52 | inactive | inactive |

Further lines, with some results ahead:

| MIC (Bacillus subtilis) [µg/mL] | MIC (Staphylococcus aureus) [µg/mL] | MIC [3] [µg/mL] | Structure (SMILES) | IC50 (SF-295) [µM] | IC50 (NCI-H226) [µM] | IC50 (SF-539) [µM] | IC50 (M14) [µM] | IC50 (MDA-MB-468) [µM] | Activity (Escherichia coli [1]) | Activity (Escherichia coli [2]) |
| --- | --- | --- | --- | --- | --- | --- | --- | --- | --- | --- |
| 8.1 (≈ 25.1 µM) | 11 (≈ 34.1 µM) | 9.7 (≈ 30.1 µM) | C[C@]1(O)CC(=O)c2c(ccc3c2C(=O)c2cccc(O)c2C3=O)C1 [TETRANGOMYCIN] | 12 | 7.2 | 3.2 | 2.4 | 16 | inactive | inactive |
| 25 (≈ 74.3 µM) | > 100 | > 100 | COc1cccc2c1C(=O)c1ccc3c(c1C2=O)C(=O)C[C@](C)(O)C3 | 17 | 4.6 | 10 | 9.7 | 27 | inactive | inactive |
| 13 (≈ 29.3 µM) | 6.7 (≈ 15.1 µM) | 11 (≈ 24.8 µM) | CN(C)[C@@H]1C(O)=C(C(N)=O)C(=O)[C@@]2(O)C(O)=C3C(=O)c4c(O)cccc4[C@@](C)(O)[C@H]3C[C@@H]12 [TETRACYCLINE] |  |  |  |  |  |  |  |
